The values below come from ChEMBL document CHEMBL4402562, “Discovery of Novel Peptidomimetic Boronate ClpP Inhibitors with Noncanonical Enzyme Mechanism as Potent Virulence Blockers in Vitro and in Vivo” (J Med Chem, 2020).

Data set [1] is described as follows: Inhibition of Staphylococcus aureus ClpXP expressed in Escherichia coli […] using FITC-casein substrate in presence of ATP-regenerating system incubated for 50 mins by fluorescence based assay. An outline of the steps:
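3.6 μM SaClpP with 3 μM SaClpX in 25 mM Hepes pH 7.5, 20 mM MgCl2, 30 mM KCl, 0.03% Tween 20, 10% glycerol, 2 mM DTT. ATP regeneration: 4 mM ATP, 20 U/mL creatine kinase, 16 mM creatine phosphate. FITC-casein 0.048 mg/mL, 494/521 nm for 50 min; slope 300–1200 s vs DMSO. Thrice, triplicate wells.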

Data set [2] can be described thus: Toxicity in BALB/c mouse model of skin abscess infected with methicillin-resistant Staphylococcus aureus ATCC 33591 assessed as effect on LDH levels at 1.5 to 3 mg/kg injected into shaved area of skin once daily for 4 days. Format: organism-based. The settings on record: in vivo, other, 96 h. An outline of the steps: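 Infected BALB/c mice (n=5/group) dosed 1.5 or 3 mg/kg into the infected skin once daily for 4 days; blood collected on day 4 and day 14, centrifuged 3,500 rpm 15 min, serum biochemistry analysed.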

By IC50 is commonly meant the point on the concentration scale where inhibition reaches its midpoint.

SMILES strings stand for the structures.

For `CC(C)C[C@H](NC(=O)[C@H](Cc1c[nH]c2ccccc12)NC(=O)c1cc(Cl)ccc1Cl)B(O)O`, in data set [1], the IC50 worked out at 69.6 µM. Besides, in data set [2], the Activity entry is listed as “Non-Toxic”.
